Values after ≈ are worked out from the molar mass of the structure shown. Active and inactive are the calls of the source. Where only a bound is given, the exact number is not on record here.

The values that follow come from ChEMBL document CHEMBL1149749, “Antibacterial activity of totarol and its potentiation” (1992).

The subject of test [1] is Streptococcus mutans. Nature of the test: Antibacterial activity against Streptococcus mutans ATCC 25175 after 2 days by twofold serial dilution method. The class given is functional. The settings on record: ATCC 25175, 48 h. Summed up:
(§1)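 Twofold serial broth dilution in each organism's own medium, DMF held at 1% in all tubes. The highest concentration was 400 µg/ml unless otherwise specified. MIC was taken as the lowest concentration with no visible growth, and determinations were done in duplicate.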

For another test, the system named is Malassezia. Nature of the test: Antifungal activity against Pityrosporum ovale ATCC 14521 up to 400 ug/ml after 2 days by twofold serial dilution method. The class given is functional, organism-based. Summed up:
as §1

Test [2] has as its system Staphylococcus aureus. Nature of the test: Antibacterial activity against penicillin-resistant Staphylococcus aureus ATCC 29247 after 2 days by twofold serial dilution method. The settings on record: ATCC 29247, 48 h. The class given is functional. The gist of the method:
(§2)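 Twofold serial broth dilution, highest concentration 400 µg/ml. Samples were delivered in DMF, kept at 1% in the medium throughout. MIC was the lowest concentration with no visible growth, determined in duplicate.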

The next test concerns Saccharomyces cerevisiae. Nature of the test: Antifungal activity against Saccharomyces cerevisiae ATCC 7754 up to 400 ug/ml after 2 days by twofold serial dilution method. The class given is functional, organism-based. Summed up: as §1
The next test concerns Escherichia coli. Nature of the test: Antibacterial activity against Escherichia coli ATCC 13048 up to 400 ug/ml after 2 days by twofold serial dilution method. The class given is functional, organism-based. The gist of the method: as §1
A further test concerns Pseudomonas aeruginosa. Nature of the test: Antibacterial activity against Pseudomonas aeruginosa ATCC 10145 up to 400 ug/ml after 2 days by twofold serial dilution method. The class given is functional, organism-based. The gist of the method:
as §1

The subject of test [3] is Cutibacterium acnes. Nature of the test: Antibacterial activity against Propionibacterium acnes ATCC 11827 after 2 days by twofold serial dilution method. Conditions: ATCC 11827, 48 h. The class given is functional. The gist of the method:
as §1

In the next test the test system is Klebsiella aerogenes. Nature of the test: Antibacterial activity against Enterobacter aerogenes ATCC 13048 up to 400 ug/ml after 2 days by twofold serial dilution method. The class given is functional, organism-based. The gist of the method: as §1
A further test concerns Penicillium chrysogenum. Nature of the test: Antifungal activity against Penicillium chrysogenum ATCC 10106 up to 400 ug/ml after 2 days by twofold serial dilution method. The class given is functional, organism-based. The gist of the method:
as §1

The next test relates to Candida albicans. Nature of the test: Antifungal activity against Candida albicans ATCC 18804 up to 400 ug/ml after 2 days by twofold serial dilution method. The class given is functional, organism-based. Summed up:
as §1

The test system of test [4] is Bacillus subtilis. Nature of the test: Antibacterial activity against Bacillus subtilis ATCC 9372 after 2 days by twofold serial dilution method. The class given is functional. The settings on record: ATCC 9372, 48 h. The gist of the method:
as §1

In test [5] the test system is Corynebacterium ammoniagenes. Nature of the test: Antibacterial activity against Brevibacterium ammoniagenes ATCC 6872 after 2 days by twofold serial dilution method. The class given is functional. The settings on record: ATCC 6872, 48 h. Summed up:
as §1

For test [6], the system named is Staphylococcus aureus. Nature of the test: Antibacterial activity against penicillin-susceptible Staphylococcus aureus ATCC 12598 after 2 days by twofold serial dilution method. The class given is functional. Conditions: ATCC 12598, 48 h. Summed up: as §1
In test [7] the test system is Staphylococcus aureus. Nature of the test: Antibacterial activity against penicillin-susceptible Staphylococcus aureus ATCC 12598 up to 400 ug/ml after 2 days by twofold serial dilution method. The class given is functional, organism-based. Summed up:
as §1

Test [8] concerns Staphylococcus aureus. Nature of the test: Antibacterial activity against penicillin-resistant Staphylococcus aureus ATCC 29247 up to 400 ug/ml after 2 days by twofold serial dilution method. The class given is functional, organism-based. The gist of the method:
as §2

Test [9] relates to Corynebacterium ammoniagenes. Nature of the test: Antibacterial activity against Brevibacterium ammoniagenes ATCC 6872 up to 400 ug/ml after 2 days by twofold serial dilution method. The class given is functional, organism-based. The gist of the method:
as §1

Test [10] has as its system Streptococcus mutans. Nature of the test: Antibacterial activity against Streptococcus mutans ATCC 25175 up to 400 ug/ml after 2 days by twofold serial dilution method. The class given is functional, organism-based. The gist of the method: as §1
In test [11] the test system is Cutibacterium acnes. Nature of the test: Antibacterial activity against Propionibacterium acnes ATCC 11827 up to 400 ug/ml after 2 days by twofold serial dilution method. The class given is functional, organism-based. Summed up:
as §1

In test [12] the test system is Bacillus subtilis. Nature of the test: Antibacterial activity against Bacillus subtilis ATCC 9372 up to 400 ug/ml after 2 days by twofold serial dilution method. The class given is functional, organism-based. The gist of the method:
as §1

Regarding `CC(C)c1c(O)ccc2c1CC[C@H]1C(C)(C)CCC[C@]21C` [TOTAROL], the MBC against Streptococcus mutans [1] came to 0.78 µg/mL (≈ 2.72 µM); against Cutibacterium acnes [3], 0.78 µg/mL (≈ 2.72 µM); against Bacillus subtilis [4], 1.56 µg/mL (≈ 5.45 µM); in [5], 6.25 µg/mL (≈ 21.8 µM); against Staphylococcus aureus [6], 1.56 µg/mL (≈ 5.45 µM). Also, the minimal inhibitory concentration (MIC) with Streptococcus mutans [1] was found to be 0.78 µg/mL (≈ 2.72 µM); against Staphylococcus aureus [2], 0.78 µg/mL (≈ 2.72 µM); in the test on Cutibacterium acnes [3] it was 0.39 µg/mL (≈ 1.36 µM); with Bacillus subtilis [4], 1.56 µg/mL (≈ 5.45 µM); in test [5], 0.78 µg/mL (≈ 2.72 µM); with Staphylococcus aureus [6] it was 1.56 µg/mL (≈ 5.45 µM). Besides, the outcome in the test on Malassezia, in the test on Saccharomyces cerevisiae, with Escherichia coli, in the test on Pseudomonas aeruginosa, in the test with Klebsiella aerogenes and in the test on Penicillium chrysogenum was inactive. In the test with Candida albicans, the result was inactive.

Consider `CC(C)c1c(O)ccc2c1CC[C@H]1[C@@](C)(CO)CCC[C@]21C`, for which the outcome with Staphylococcus aureus [7], in the test with Malassezia, in the test on Staphylococcus aureus [8], in the test on Saccharomyces cerevisiae, with Escherichia coli and in the test with Pseudomonas aeruginosa was inactive. The outcome (in test [9]; in the test on Klebsiella aerogenes; in the test on Penicillium chrysogenum; with Candida albicans; with Streptococcus mutans [10]; in the test on Cutibacterium acnes [11]) was inactive. Besides, the result in the test with Bacillus subtilis [12] was inactive.

As to `CC(C)c1c(O)ccc2c1CC[C@H]1[C@@](C)(C(=O)O)CCC[C@]21C`, the result with Staphylococcus aureus [7], with Malassezia, in the test on Staphylococcus aureus [8], in the test with Saccharomyces cerevisiae, with Escherichia coli and in the test on Pseudomonas aeruginosa was inactive. Further, the result (in [9]; in the test with Klebsiella aerogenes; in the test with Penicillium chrysogenum; in the test on Candida albicans; in the test on Streptococcus mutans [10]; with Cutibacterium acnes [11]) was inactive. Also, the outcome in the test with Bacillus subtilis [12] was inactive.

With `CC1(C)S[C@@H]2[C@H](NC(=O)Cc3ccccc3)C(=O)N2[C@H]1C(=O)O` [PENICILLIN G], the minimum inhibitory concentration (MIC) is 0.049 µg/mL (≈ 0.147 µM) in the test with Streptococcus mutans [1]; more than 800 µg/mL with Staphylococcus aureus [2]; 0.012 µg/mL (≈ 0.0359 µM) against Cutibacterium acnes [3]; 50 µg/mL (≈ 150 µM) in the test on Bacillus subtilis [4]; 0.39 µg/mL (≈ 1.17 µM) in test [5]; 0.049 µg/mL (≈ 0.147 µM) in the test on Staphylococcus aureus [6].

For `CC(C)c1c(O)ccc2c1CC[C@H]1C(C)(C)[C@@H](O)CC[C@]21C` [TOTARADIOL], the MIC against Streptococcus mutans [1] is 200 µg/mL (≈ 661 µM); with Cutibacterium acnes [3], 25 µg/mL (≈ 82.7 µM); in the test with Bacillus subtilis [4], 25 µg/mL (≈ 82.7 µM); in test [5], 100 µg/mL (≈ 331 µM); against Staphylococcus aureus [6], 50 µg/mL (≈ 165 µM). Moreover, the outcome with Malassezia, in the test with Saccharomyces cerevisiae, in the test with Escherichia coli, in the test with Pseudomonas aeruginosa, in the test with Klebsiella aerogenes and in the test with Penicillium chrysogenum was inactive. In addition, the outcome with Candida albicans was inactive.

For the compound `CC(C)c1c(O)ccc2c1CC[C@H]1[C@@](C)(C=O)CCC[C@]21C`, the result in the test with Staphylococcus aureus [7], in the test with Malassezia, in the test with Staphylococcus aureus [8], in the test on Saccharomyces cerevisiae, with Escherichia coli and in the test with Pseudomonas aeruginosa was inactive. Further, the result (in [9]; in the test with Klebsiella aerogenes; with Penicillium chrysogenum; in the test on Candida albicans; with Streptococcus mutans [10]; with Cutibacterium acnes [11]) was inactive. Moreover, the outcome in the test on Bacillus subtilis [12] was inactive.

The term MBC denotes the smallest concentration meeting the test's criterion for killing. Read a high MBC as less potent killing. The MIC is the smallest concentration in the dilution series that meets the test's criterion for growth inhibition. Lower therefore signals a more susceptible organism.
